Experimental findings from ChEMBL document CHEMBL1153377, “8-Bromo-9-alkyl adenine derivatives as tools for developing new adenosine A2A and A2B receptors ligands” (Bioorg Med Chem, 2009) are described below.

One test has as its target Adenosine receptor A2a (Homo sapiens, UniProt P29274). The experiment in a line: Displacement of [3H]NECA from human adenosine A2A receptor expressed in CHO cells. It counts as cell-based. A digest of the protocol:
(§1)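 CHO cells stably expressing human receptor; membranes from a two-step spin (1000 g, then 100,000 g), resuspended in binding buffer, stored -80 °C. Competition with [3H]NECA at 30 nM (A2A) or 10 nM (A3); nonspecific binding defined with […]. Ki derived from competition experiments.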
(In general: Displacement assays read how much labelled ligand stays bound in the presence of the test substance.)

For a further test, the target named is T1, Adenosine receptor A2b (Homo sapiens, UniProt P29275).
T1 sequence (P29275 whole entry): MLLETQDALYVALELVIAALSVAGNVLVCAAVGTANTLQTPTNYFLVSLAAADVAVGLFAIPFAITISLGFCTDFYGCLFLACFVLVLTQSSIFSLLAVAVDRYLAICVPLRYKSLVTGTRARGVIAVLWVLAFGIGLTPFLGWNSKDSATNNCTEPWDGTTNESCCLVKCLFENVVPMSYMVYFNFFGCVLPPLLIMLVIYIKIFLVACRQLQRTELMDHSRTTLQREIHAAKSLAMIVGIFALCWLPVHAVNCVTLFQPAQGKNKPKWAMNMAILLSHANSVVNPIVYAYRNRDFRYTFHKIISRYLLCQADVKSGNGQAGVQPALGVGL
As to the kind of experiment: Antagonist activity at human adenosine A2B receptor expressed in CHO cells assessed as inhibition of NECA-stimulated adenylyl cyclase activity. It counts as functional, cell-based. The method, boiled down: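 Membranes from CHO cells stably transfected with human A2B receptor, prepared by a single high-speed centrifugation of the homogenate, resuspended in 50 mM Tris/HCl pH 7.4 and used at once. Inhibition of NECA-stimulated adenylyl cyclase activity measured; IC50 converted to Ki by Cheng-Prusoff equation.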

The next test deals with T2, Adenosine receptor A3 (Homo sapiens, UniProt P0DMS8).
T2 sequence (P0DMS8 whole entry): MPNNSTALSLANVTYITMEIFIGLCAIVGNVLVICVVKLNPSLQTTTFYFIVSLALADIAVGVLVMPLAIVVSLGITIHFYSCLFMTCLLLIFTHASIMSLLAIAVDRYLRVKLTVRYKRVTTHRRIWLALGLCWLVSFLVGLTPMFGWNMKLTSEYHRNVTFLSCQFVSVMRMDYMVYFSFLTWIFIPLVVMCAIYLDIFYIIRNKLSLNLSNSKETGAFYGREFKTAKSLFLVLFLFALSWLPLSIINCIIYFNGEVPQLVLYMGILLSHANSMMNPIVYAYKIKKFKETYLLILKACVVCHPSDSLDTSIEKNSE
As to the kind of experiment: Displacement of [3H]NECA from human adenosine A3 receptor expressed in CHO cells. The format is cell-based. The method, boiled down:
as §1

Another test has as its target T3, Adenosine receptor A1 (Homo sapiens, UniProt P30542).
T3 sequence (P30542 whole entry): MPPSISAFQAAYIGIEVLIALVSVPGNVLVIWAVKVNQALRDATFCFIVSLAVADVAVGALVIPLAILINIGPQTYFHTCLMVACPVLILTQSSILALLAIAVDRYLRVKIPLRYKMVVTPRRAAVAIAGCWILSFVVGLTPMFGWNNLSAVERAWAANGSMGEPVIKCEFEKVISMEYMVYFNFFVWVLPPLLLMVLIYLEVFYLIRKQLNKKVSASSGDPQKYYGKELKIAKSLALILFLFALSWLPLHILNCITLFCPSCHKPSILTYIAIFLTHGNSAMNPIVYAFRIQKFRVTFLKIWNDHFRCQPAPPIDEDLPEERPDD
As to the kind of experiment: Displacement of [3H]CCPA from human adenosine A1 receptor expressed in CHO cells. It counts as cell-based. A digest of the protocol:
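Membranes from CHO cells stably expressing human A1 receptor (1000 g spin to clear nuclei, then 100,000 g pellet, stored -80 °C in binding buffer). Competition binding with 1 nM [3H]CCPA; nonspecific binding defined with 1 mM theophylline. Ki calculated from competition curves.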

The Ki is a measure of affinity in units of concentration, obtained from inhibition or displacement.

Adenosine receptor A2a, sequence (P29274 whole entry): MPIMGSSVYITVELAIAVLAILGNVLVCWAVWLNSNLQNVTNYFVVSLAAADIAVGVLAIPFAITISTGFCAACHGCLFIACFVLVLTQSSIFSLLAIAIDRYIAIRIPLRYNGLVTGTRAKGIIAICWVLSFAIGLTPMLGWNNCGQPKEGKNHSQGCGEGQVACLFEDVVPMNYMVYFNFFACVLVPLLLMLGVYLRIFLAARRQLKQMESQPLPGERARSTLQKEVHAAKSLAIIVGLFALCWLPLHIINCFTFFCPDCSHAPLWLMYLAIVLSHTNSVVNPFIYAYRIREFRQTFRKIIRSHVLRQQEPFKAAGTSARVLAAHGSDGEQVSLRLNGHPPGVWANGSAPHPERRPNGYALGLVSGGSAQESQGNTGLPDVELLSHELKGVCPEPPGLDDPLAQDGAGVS

With `Nc1ncnc2c1nc(Br)n2Cc1ccccc1`, the Ki on Adenosine receptor A2a is 6.1 µM; at Adenosine receptor A2b, above 30 µM; at Adenosine receptor A3, at least 100 µM; on Adenosine receptor A1, 6.7 µM.
For `Nc1ncnc2c1ncn2CCc1ccccc1` the same measures were 9.6 µM, above 30 µM, above 100 µM and above 100 µM.
For `Nc1ncnc2c1nc(Br)n2CCc1ccccc1` the same measures were 4.9 µM, above 30 µM, above 30 µM and 12 µM.
Regarding `Nc1ncnc2c1nc(Br)n2CC(O)CO` (centres undefined), the Ki is 4 µM on Adenosine receptor A2a, 7.1 µM on Adenosine receptor A2b, at least 100 µM at Adenosine receptor A3 and 16 µM at Adenosine receptor A1.
For `Nc1ncnc2c1ncn2Cc1ccccc1` [9-BENZYL-9H-ADENINE] the same measures were 8.5 µM, above 30 µM, above 100 µM and above 100 µM.
The corresponding values for `Nc1ncnc2c1ncn2C[C@H](O)CO` [(S)-DHPA] are 8.5 µM, above 30 µM, above 100 µM and above 100 µM.
